{"data": "Results gathered from unrelated publications", "target": "Serine/threonine-protein kinase 32C (STK32C, Homo sapiens, UniProt Q86UX6)", "note": "Each line is one published result; the experiments were not run side by side."}
{"SMILES": "C[C@@H]1CN(c2ccc3ncc(-c4ccc5[nH]nc(C6CC6)c5c4)n3n2)C[C@H](C)O1", "test": "binding, competition with immobilised ligand", "setting": "50 nM", "remaining binding [%]": 85}
{"SMILES": "O=C(NCc1ncc(C(F)(F)F)cc1Cl)c1ccc2c(c1)C1(CCS(=O)(=O)CC1)[C@@H](C1CC1)N2S(=O)(=O)c1ccc(F)cc1", "test": "cell-free assay, competition with immobilised ligand", "setting": "1 µM", "remaining binding [%]": 100}
{"SMILES": "CN(C)c1nccc(-c2cnn3ncccc23)n1", "test": "binding", "setting": "1 µM", "remaining binding [%]": 100}
{"SMILES": "CCOC(=O)c1cc2cc(-c3cc(C(=O)NCc4ccc(C(=O)O)cc4)nn3C)ccc2[nH]1", "test": "cell-free assay, competition with immobilised ligand", "setting": "0.1 µM", "remaining binding [%]": 100}
{"SMILES": "N[C@@H]1CCN(c2nccc(-c3cnn4ncccc34)n2)C1", "test": "binding", "setting": "1 µM", "remaining binding [%]": 99}
{"SMILES": "CS(=O)(=O)N1CCCC(NC(=O)[C@H](CCC2CCCCC2)NC(=O)c2ccc(CNc3ncnc4c3nnn4-c3ccccc3)cc2)C1 (stereo partly shown)", "test": "cell-free assay, competition with immobilised ligand", "setting": "0.1 µM", "remaining binding [%]": 100}
{"SMILES": "CNC(=O)[C@@H]1CC[C@@H](n2c(-c3ccc4cnccc4c3)nc3ccc(C(=O)NCc4cccc(C(N)=O)c4)cc32)C1", "test": "binding, competition with immobilised ligand", "setting": "1 µM", "remaining binding [%]": 93}
{"SMILES": "O=C(c1ccc(Nc2nccc(-c3cc4ccccc4s3)n2)cc1)N1CCC(N2CCCC2)CC1", "test": "binding, competition with immobilised ligand", "setting": "1 µM", "remaining binding [%]": 100}
{"SMILES": "c1cncc(-c2cccc(Nc3nccc(NC4CCCCC4)n3)c2)c1", "test": "binding, competition with immobilised ligand", "setting": "10 µM", "remaining binding [%]": 55}
{"SMILES": "CN(CCCC(F)(F)F)c1nccc(-c2cnn3ncccc23)n1", "test": "binding", "setting": "1 µM", "remaining binding [%]": 65}
{"SMILES": "O=C(Nc1cnc(Oc2ccc(F)cc2)nc1)N1CCc2ncccc2[C@@H]1c1ccc(F)cc1", "test": "cell-free assay, competition with immobilised ligand", "setting": "1 µM", "remaining binding [%]": 96}
{"SMILES": "CN(c1nccc(-c2cnn3ncccc23)n1)C1CC1", "test": "binding", "setting": "1 µM", "remaining binding [%]": 70}
{"SMILES": "O=C(NCCCN1CCOCC1)c1ccc(Nc2ncc(Cl)c(-c3ccc(Cl)s3)n2)cc1", "test": "binding, competition with immobilised ligand", "setting": "1 µM", "remaining binding [%]": 100}
{"SMILES": "COc1ccnn2ncc(-c3ccnc(N(C)C)n3)c12", "test": "binding", "setting": "1 µM", "remaining binding [%]": 80}
{"SMILES": "C[C@@H](c1ccc(-n2cnc3c(N)ncnc32)cc1)N1CCc2nn(C)c(Cc3ccccc3)c2C1=O", "test": "binding, competition with immobilised ligand", "setting": "0.1 µM", "remaining binding [%]": 89}
{"SMILES": "CC1=C(C#N)C(c2ccc3c(c2)c(NC(=O)c2ccccc2C)nn3C)C(C#N)=C(C)N1", "test": "cell-free assay, competition with immobilised ligand", "setting": "1 µM", "remaining binding [%]": 79}
{"SMILES": "O=C(Nc1c[nH]nc1C(=O)NC1CCNCC1)c1cc(F)cc(F)c1", "test": "binding, competition with immobilised ligand", "setting": "1 µM", "remaining binding [%]": 97}
{"SMILES": "N#Cc1ccccc1CSc1nnc2c(n1)[nH]c1ccccc12", "test": "binding, competition with immobilised ligand", "setting": "10 µM", "remaining binding [%]": 83}
{"SMILES": "CNC(=O)Nc1ccc2c(c1)[C@@]1(CC2)OC(=O)N(CC(=O)N(Cc2ccc(F)cc2)[C@@H](C)C(F)(F)F)C1=O", "test": "cell-free assay, competition with immobilised ligand", "setting": "1 µM", "remaining binding [%]": 100}
{"SMILES": "Cc1cnn2ncc(-c3ccnc(N(C)C)n3)c2c1", "test": "binding", "setting": "1 µM", "remaining binding [%]": 100}
{"SMILES": "Cc1c[nH]c2nccc(Oc3c(F)cc(Nc4cc(Cl)nc(N)n4)cc3F)c12", "test": "cell-free assay, competition with immobilised ligand", "setting": "0.1 µM", "remaining binding [%]": 93}
{"SMILES": "CCN1CCN(Cc2ccc(C(=O)Nc3ccc(C)c(Oc4ccc5c(c4)CC(=O)N5)c3)cc2C(F)(F)F)CC1", "test": "binding, competition with immobilised ligand", "setting": "1 µM", "remaining binding [%]": 100}
{"SMILES": "COc1cnc(Nc2cccc(S(N)(=O)=O)c2)nc1N1CCN(c2ccccc2)C(=O)C1", "test": "binding, competition with immobilised ligand", "setting": "1 µM", "remaining binding [%]": 100}
{"SMILES": "C[C@H]1CCN(c2nccc(-c3cnn4ncccc34)n2)C1", "test": "binding", "setting": "1 µM", "remaining binding [%]": 100}
{"SMILES": "O=C(c1ccc(Nc2ncc(Cl)c(-c3cc4ccccc4s3)n2)cc1)N1CCC(N2CCCC2)CC1", "test": "binding, competition with immobilised ligand", "setting": "1 µM", "remaining binding [%]": 100}
